One assay concerns Rattus norvegicus. The experiment in a line: Antiinflammatory activity in rat assessed as inhibition of mustard oil-evoked acute neurogenic plasma protein extravasation in paw skin at 100 ug/kg, ip […] administered 10 mins before induction of inflammation. The format is functional. In a few lines: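 Rats received peptide 100 μg/kg ip 10 min before inflammation was induced with 1% mustard oil on dorsal paw skin; solvent-only controls run alongside. Read-out: Evans blue accumulated per g wet skin, given as mean + SEM, n = 6–10. Tested in blocks of 14–15 rats per day over 6 days, with treatments randomized. Mann–Whitney U test vs solvent.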

In assay [1] the target is Somatostatin receptor type 1 (Homo sapiens, UniProt P30872). The experiment in a line: Binding affinity to human sst1 by in vitro receptor autoradiography assay.
Chain of Somatostatin receptor type 1 (P30872 whole entry): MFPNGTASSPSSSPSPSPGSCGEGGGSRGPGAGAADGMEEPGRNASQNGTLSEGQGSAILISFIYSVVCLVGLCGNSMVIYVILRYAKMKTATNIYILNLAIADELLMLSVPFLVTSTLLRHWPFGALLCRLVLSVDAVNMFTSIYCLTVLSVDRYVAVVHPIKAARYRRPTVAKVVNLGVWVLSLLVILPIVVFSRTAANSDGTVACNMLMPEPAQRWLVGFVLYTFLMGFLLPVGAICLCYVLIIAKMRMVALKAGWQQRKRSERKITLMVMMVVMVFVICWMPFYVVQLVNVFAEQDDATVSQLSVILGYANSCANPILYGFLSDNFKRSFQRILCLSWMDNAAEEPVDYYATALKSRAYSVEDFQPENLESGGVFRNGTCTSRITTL
For assay [2], the target named is Somatostatin receptor type 4 (Homo sapiens, UniProt P31391). The experiment in a line: Binding affinity to human sst4 by in vitro receptor autoradiography assay.
Chain of Somatostatin receptor type 4 (P31391 whole entry): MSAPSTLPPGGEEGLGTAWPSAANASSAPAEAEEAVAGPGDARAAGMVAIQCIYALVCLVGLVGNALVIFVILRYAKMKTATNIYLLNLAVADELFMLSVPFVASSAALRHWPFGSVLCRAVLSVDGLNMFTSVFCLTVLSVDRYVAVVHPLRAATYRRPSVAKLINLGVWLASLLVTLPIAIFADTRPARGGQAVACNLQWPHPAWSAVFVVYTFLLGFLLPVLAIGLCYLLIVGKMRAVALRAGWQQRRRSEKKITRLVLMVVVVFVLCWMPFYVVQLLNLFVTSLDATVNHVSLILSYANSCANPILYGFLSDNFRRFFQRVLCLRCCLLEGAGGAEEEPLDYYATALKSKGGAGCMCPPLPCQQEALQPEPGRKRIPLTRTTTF
In assay [3] the target is Somatostatin receptor type 3 (Homo sapiens, UniProt P32745). Description: Binding affinity to human sst3 by in vitro receptor autoradiography assay.
Chain of Somatostatin receptor type 3 (P32745 whole entry): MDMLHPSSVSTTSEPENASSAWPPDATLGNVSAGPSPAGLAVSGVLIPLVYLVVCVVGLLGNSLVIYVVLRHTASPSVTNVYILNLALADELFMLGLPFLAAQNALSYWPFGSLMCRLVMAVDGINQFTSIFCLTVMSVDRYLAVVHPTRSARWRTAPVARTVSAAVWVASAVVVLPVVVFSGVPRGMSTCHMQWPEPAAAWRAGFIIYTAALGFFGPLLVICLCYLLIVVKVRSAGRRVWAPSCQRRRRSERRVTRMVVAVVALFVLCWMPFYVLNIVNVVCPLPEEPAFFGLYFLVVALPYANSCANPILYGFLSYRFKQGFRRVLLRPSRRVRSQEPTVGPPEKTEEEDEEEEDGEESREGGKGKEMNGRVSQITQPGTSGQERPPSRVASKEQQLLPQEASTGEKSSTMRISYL
In assay [4] the target is Somatostatin receptor type 2 (Homo sapiens, UniProt P30874). Description: Binding affinity to human sst2 by in vitro receptor autoradiography assay.
Chain of Somatostatin receptor type 2 (P30874 whole entry, the tested form may be a part): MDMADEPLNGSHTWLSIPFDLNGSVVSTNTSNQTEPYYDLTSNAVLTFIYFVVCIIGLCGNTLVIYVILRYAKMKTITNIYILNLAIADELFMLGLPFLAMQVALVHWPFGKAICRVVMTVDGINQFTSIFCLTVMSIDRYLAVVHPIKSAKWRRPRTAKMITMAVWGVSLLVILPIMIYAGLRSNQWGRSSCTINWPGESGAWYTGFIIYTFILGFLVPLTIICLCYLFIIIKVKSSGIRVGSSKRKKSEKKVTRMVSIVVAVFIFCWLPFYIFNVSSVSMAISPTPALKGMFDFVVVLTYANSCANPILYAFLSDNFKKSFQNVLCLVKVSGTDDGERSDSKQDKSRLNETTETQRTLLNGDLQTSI
Assay [5] addresses Somatostatin receptor type 2 (Rattus norvegicus) (UniProt P30680). The experiment in a line: Inhibition of sst2 in rat trachea assessed as effect on EFS-induced CGRP release in stimulated and poststimulated tracheal fraction at 500 nM after 8 mins by radioimmunoassay technique relative to control. Format: tissue-based. Further details: scale not given: the % may be the effect or the level left. An outline of the steps: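 Whole tracheae from exsanguinated, deeply anaesthetised rats, two per 1.8 mL organ bath, equilibrated 60 min with oxygenated Krebs (pH 7.2, 37 °C, 1 mL/min perfusion). Three static 8 min fractions; EFS (40 V, 0.1 ms, 10 Hz, 120 s) in the second. Peptide (500 nM) added at the start of fractions 2 and 3. CGRP measured by RIA in 200 μL samples, normalised to wet tissue weight; n = 5.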

The target of assay [6] is Somatostatin receptor type 5 (Homo sapiens, UniProt P35346). Description: Binding affinity to human sst5 by in vitro receptor autoradiography assay.
Chain of Somatostatin receptor type 5 (P35346 whole entry): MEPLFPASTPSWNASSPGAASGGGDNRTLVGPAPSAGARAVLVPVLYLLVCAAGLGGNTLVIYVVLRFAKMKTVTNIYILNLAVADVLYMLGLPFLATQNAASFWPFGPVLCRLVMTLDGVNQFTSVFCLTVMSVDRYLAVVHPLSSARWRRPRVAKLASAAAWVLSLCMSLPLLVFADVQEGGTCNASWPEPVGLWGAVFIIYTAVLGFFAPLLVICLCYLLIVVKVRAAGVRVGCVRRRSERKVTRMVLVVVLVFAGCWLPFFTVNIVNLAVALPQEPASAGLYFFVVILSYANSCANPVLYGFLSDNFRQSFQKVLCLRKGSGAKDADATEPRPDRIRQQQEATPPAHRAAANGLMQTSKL

Eight compounds from ChEMBL document CHEMBL2010647, “N-Methylated sst2 Selective Somatostatin Cyclic Peptide Analogue as a Potent Candidate for Treating Neurogenic Inflammation” (ACS Med Chem Lett, 2011) can be followed below.

What is called IC50 is the concentration that inhibits the measured activity by half. Broadly, the inhibition in vivo is how much of the control response was suppressed.

Calls of active or inactive are those of the source. No cut-off for these calls is given here. Bounds are passed on as bounds.

Chain of Somatostatin receptor type 2 (Rattus norvegicus) (P30680 whole entry, the tested form may be a part): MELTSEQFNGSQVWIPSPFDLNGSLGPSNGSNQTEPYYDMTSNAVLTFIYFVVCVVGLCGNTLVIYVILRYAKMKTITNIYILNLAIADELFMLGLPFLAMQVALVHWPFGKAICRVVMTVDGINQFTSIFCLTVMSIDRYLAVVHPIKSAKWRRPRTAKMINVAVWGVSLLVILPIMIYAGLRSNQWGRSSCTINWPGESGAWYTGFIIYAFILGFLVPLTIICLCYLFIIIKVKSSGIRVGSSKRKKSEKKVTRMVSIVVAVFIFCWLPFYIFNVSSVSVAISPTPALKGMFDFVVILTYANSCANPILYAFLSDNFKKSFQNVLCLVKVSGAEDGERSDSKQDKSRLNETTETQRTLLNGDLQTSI

With `CC(C)[C@@H]1NC(=O)[C@H](CCCCN)N(C)C(=O)[C@@H](Cc2c[nH]c3ccccc23)N(C)C(=O)[C@H](Cc2ccc(O)cc2)NC(=O)[C@H](C)N(C)C(=O)[C@H](Cc2ccccc2)NC1=O`, the inhibition result in the assay on Rattus norvegicus is “inactive”. In addition, the IC50 in assay [1] was over 1000 nM; in assay [2], over 1000 nM; in assay [3], 172 nM; in assay [4] it was 3.1 nM; in assay [6], 196 nM. The Activity in assay [5] is 153%.

Take `CC(C)[C@@H]1NC(=O)[C@H](CCCCN)N(C)C(=O)[C@@H](Cc2c[nH]c3ccccc23)N(C)C(=O)[C@H](Cc2ccc(O)cc2)NC(=O)[C@H](C)N(C)C(=O)[C@H](Cc2ccccc2)N(C)C1=O`: the inhibition in vivo at 0.1 mg/kg in the assay with Rattus norvegicus came out at 40%. In addition, the IC50 in assay [1] is over 1000 nM; in assay [2] it was over 1000 nM; in assay [3], 200 nM; in assay [4], 44 nM; in assay [6] it was 263 nM. Further, the Activity in assay [5] was 100%.

As to `CC(C)[C@@H]1NC(=O)[C@H](CCCCN)N(C)C(=O)[C@@H](Cc2c[nH]c3ccccc23)NC(=O)[C@H](Cc2ccc(O)cc2)NC(=O)[C@H](C)N(C)C(=O)[C@H](Cc2ccccc2)N(C)C1=O`, the IC50 was over 1000 nM in assay [1]; 373 nM in assay [2]; 175 nM in assay [3]; 4.1 nM in assay [4]; 137 nM in assay [6]. In addition, the Activity in assay [5] turned out to be 343%.

Consider `CC(C)[C@@H]1NC(=O)[C@H](CCCCN)NC(=O)[C@@H](Cc2c[nH]c3ccccc23)NC(=O)[C@H](Cc2ccc(O)cc2)NC(=O)[C@H](C)N(C)C(=O)[C@H](Cc2ccccc2)NC1=O` [SEGLITIDE], for which the IC50 was over 1000 nM in assay [1], 105 nM in assay [3] and 81 nM in assay [6]. Further, in assay [5], the Activity came out at 294%.

As to `CC(C)[C@@H]1NC(=O)[C@H](CCCCN)N(C)C(=O)[C@@H](Cc2c[nH]c3ccccc23)NC(=O)[C@H](Cc2ccc(O)cc2)NC(=O)[C@H](C)N(C)C(=O)[C@H](Cc2ccccc2)NC1=O`, the inhibition result with Rattus norvegicus is “inactive”. For the same compound, the IC50 was over 1000 nM in assay [1]; over 1000 nM in assay [2]; 308 nM in assay [3]; 4.2 nM in assay [4]; 247 nM in assay [6]. Moreover, the Activity in assay [5] stood at 182%.

Turning to `CC(C)[C@@H]1NC(=O)[C@H](CCCCN)NC(=O)[C@@H](Cc2c[nH]c3ccccc23)NC(=O)[C@H](Cc2ccc(O)cc2)NC(=O)[C@H](C)N(C)C(=O)[C@H](Cc2ccccc2)N(C)C1=O`, the IC50 in assay [1] is over 1000 nM; in assay [2] it was over 1000 nM; in assay [3] it was 98 nM; in assay [4], 4.4 nM; in assay [6], 53 nM. Also, the Activity in assay [5] came to 355%.

As to `CC(C)[C@@H]1NC(=O)[C@H](CCCCN)NC(=O)[C@@H](Cc2c[nH]c3ccccc23)N(C)C(=O)[C@H](Cc2ccc(O)cc2)NC(=O)[C@H](C)N(C)C(=O)[C@H](Cc2ccccc2)N(C)C1=O`, the IC50 in assay [1] was over 1000 nM; in assay [2], over 1000 nM; in assay [3], 82 nM; in assay [4], 45 nM; in assay [6], 76 nM. In assay [5], the Activity turned out to be 268%.

Turning to `CC(C)[C@@H]1NC(=O)[C@H](CCCCN)NC(=O)[C@@H](Cc2c[nH]c3ccccc23)N(C)C(=O)[C@H](Cc2ccc(O)cc2)NC(=O)[C@H](C)N(C)C(=O)[C@H](Cc2ccccc2)NC1=O`, the 50% inhibitory concentration (IC50) is over 1000 nM in assay [1]; over 1000 nM in assay [2]; 205 nM in assay [3]; 5.5 nM in assay [4]; 126 nM in assay [6]. Further, in assay [5], the Activity amounted to 360%.
